A short description of data set [1]: folding enthalpy; higher = less favourable; fluorescence melt of hairpins on a sequencing array, two-state fit. Particulars: sodium 0.088 M. The procedure, abridged:
(§1)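 Two-state fits, bootstrapped, provided melting temperature and folding enthalpy from Cy3 fluorescence normalised to pre-quench Cy3 and to control constructs. Library hairpins with annealed Cy3 and quencher oligos were imaged on a sequenced MiSeq flow cell in 50 mM Na-HEPES pH 8.0, 25 mM NaCl, at 2.5 °C intervals up to 60 °C. Four replicates were combined with inverse-variance weighting. A 9.35 °C upward shift was applied to fitted temperatures to match UV melts.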

Data set [2] is described as follows: melting temperature; fluorescence melt of hairpins on a sequencing array, two-state fit, raised by 9.35 °C to match UV melts. The settings on record: sodium 0.088 M. The procedure, abridged:
as §1

Consider GCTCAGGGAAACTTGGGC ((.((.(....).)).)), for which the folding enthalpy in data set [1] is -20.6 kcal/mol. Besides, the Tm in data set [2] came to 35.3 °C.

Consider GATCCCTGTAGGGATC ((((((....)))))), for which, in data set [1], the folding enthalpy was -41.1 kcal/mol. Also, the Tm in data set [2] amounted to 65.8 °C.

With GCATACCGAAAGGTGTGC (((.(((....))).))), the folding enthalpy in data set [1] is -43.2 kcal/mol. In data set [2], the Tm worked out at 63.3 °C.

As to CGAAACCGGAAACGGTCG (((..(((....)))))), the folding enthalpy in data set [1] is -14.9 kcal/mol. Moreover, in data set [2], the Tm stood at 43.8 °C.

Turning to GCTTACGAAAGTATAAGC ((((((....)))..))), the folding enthalpy in data set [1] was -28.6 kcal/mol. The Tm in data set [2] stood at 38.3 °C.

With GCCTCCCCGAAAGGGGGC (((..(((....)))))), in data set [1], the folding enthalpy was -9.45 kcal/mol. Also, the Tm in data set [2] came out at 52.5 °C.

As for GGGTCGACGAAAGTCCCC (((..(((....)))))), in data set [1], the folding enthalpy was -17.7 kcal/mol. Further, in data set [2], the Tm was 38.7 °C.

Regarding GATCCTTCCTAGGATC ((((((....)))))), the folding enthalpy in data set [1] was -44.7 kcal/mol. In addition, the Tm in data set [2] was determined as 52.1 °C.

For GAAGAGCGAAAGCTTTTC (((.(((....))).))), in data set [1], the folding enthalpy was -24.1 kcal/mol. In addition, the Tm in data set [2] was found to be 44.7 °C.

Take GATCTGTCCACAGATC ((((((....)))))): the folding enthalpy in data set [1] is -40.8 kcal/mol. For the same sequence, the Tm in data set [2] worked out at 55.6 °C.

With GATCACCATTGTGATC ((((((....)))))), the folding enthalpy in data set [1] was -39.2 kcal/mol. For the same sequence, the Tm in data set [2] came to 56.3 °C.

Take GCACTGCGAAAGCAACGC ((..(((....)))..)): the folding enthalpy in data set [1] is -14.2 kcal/mol. For the same sequence, the Tm in data set [2] stood at 36.2 °C.

GATCAGCTATCTGATC ((((((....)))))): the folding enthalpy in data set [1] was -34.7 kcal/mol. Also, the Tm in data set [2] amounted to 49.3 °C.

For the sequence GCCTTCCGAAAGGACGGC (((.(((....))).))), the folding enthalpy in data set [1] is -41.6 kcal/mol. In data set [2], the Tm was 57.3 °C.

With GATCGGTCCTCCGATC ((((((....)))))), in data set [1], the folding enthalpy is -38 kcal/mol. For the same sequence, the Tm in data set [2] amounted to 59.9 °C.

In the case of GGTGGTCGAAAGACACC (((.(((....)))))), the folding enthalpy in data set [1] is -17.5 kcal/mol. Besides, in data set [2], the Tm amounted to 54.8 °C.

As to GCTGCCGGAAACGGCAAC (.(((((....))))).), the folding enthalpy in data set [1] was -10.9 kcal/mol. Further, the Tm in data set [2] worked out at 47.4 °C.

For the sequence GATCTCTCGCGAGATC ((((((....)))))), the folding enthalpy in data set [1] is -42.2 kcal/mol. In addition, in data set [2], the Tm was 51.4 °C.

In the case of GTTCCACGAAAGTGAAAC (((.(((....))).))), the folding enthalpy in data set [1] is -25.2 kcal/mol. The Tm in data set [2] came out at 43.4 °C.

In the case of GTCATCCGAAAGGACGAC (((.(((....))).))), the folding enthalpy in data set [1] is -36.4 kcal/mol. The Tm in data set [2] is 49.3 °C.

As to GCTGCGCGAAAGCGAGGC ((..(((....)))..)), in data set [1], the folding enthalpy was -20.3 kcal/mol. The Tm in data set [2] turned out to be 60.6 °C.

With GTTCCTGGAAACGGGAAC (((((.(....).))))), the folding enthalpy in data set [1] is -40.9 kcal/mol. The Tm in data set [2] is 50.7 °C.

In the case of GATCTTTTTTAAGATC ((((((....)))))), the folding enthalpy in data set [1] is -35.2 kcal/mol. The Tm in data set [2] is 45.2 °C.

Take CGCCTTCGGAAACGAGCG (((..(((....)))))): in data set [1], the folding enthalpy was -13.6 kcal/mol. Moreover, the Tm in data set [2] was 36.3 °C.

Take GATCGGCTCCCCGATC ((((((....)))))): in data set [1], the folding enthalpy is -42.1 kcal/mol. The Tm in data set [2] came to 55.2 °C.

In the case of GATCGTACGGACGATC ((((((....)))))), in data set [1], the folding enthalpy is -45.6 kcal/mol. Moreover, the Tm in data set [2] turned out to be 54.4 °C.

On to GTCACAGGAAACTGTGGC (.(((((....))))).), for which, in data set [1], the folding enthalpy is -32.8 kcal/mol. The Tm in data set [2] worked out at 52.5 °C.

For the sequence GCAGATCGAAAGATGTGC (((.(((....))).))), the folding enthalpy in data set [1] is -35.1 kcal/mol. For the same sequence, in data set [2], the Tm is 53.6 °C.

Regarding GCTACAGGAAACCGTAGC (((((.(....).))))), the folding enthalpy in data set [1] is -31.6 kcal/mol. Moreover, the Tm in data set [2] was 47.7 °C.

GGACGTGGAAACACGTTC (.(((((....))))).): the folding enthalpy in data set [1] was -23 kcal/mol. Besides, the Tm in data set [2] was 53.7 °C.

Take GATCGAAAAGTCGATC ((((((....)))))): the folding enthalpy in data set [1] was -28.5 kcal/mol. For the same sequence, the Tm in data set [2] came out at 45.9 °C.

With GATCCGCGGTCGGATC ((((((....)))))), in data set [1], the folding enthalpy is -42.7 kcal/mol. For the same sequence, the Tm in data set [2] turned out to be 57.2 °C.

GCGTTGGAACGC ((((....)))): in data set [1], the folding enthalpy was -16.5 kcal/mol. Also, in data set [2], the Tm is 52.4 °C.

Regarding GCAGGGGGAAACCCCCGC ((.((((....)))).)), the folding enthalpy in data set [1] was -14.5 kcal/mol. For the same sequence, in data set [2], the Tm was determined as 61.6 °C.

For the sequence CGCGGAGCTGTCCGCG ((((((....)))))), the folding enthalpy in data set [1] was -20.9 kcal/mol. Besides, in data set [2], the Tm was found to be 67.1 °C.

In the case of GATCTAAAGGTAGATC ((((((....)))))), the folding enthalpy in data set [1] is -18.5 kcal/mol. Moreover, the Tm in data set [2] was 33.9 °C.

In the case of GCTCGTGGAAACACGAAC (.(((((....))))).), the folding enthalpy in data set [1] was -14.6 kcal/mol. Besides, the Tm in data set [2] came to 45.2 °C.

The values above are taken from the array DNA melting data of Ke et al. (doi:10.1101/2024.01.08.574731).
